The term Ki denotes a measure of affinity in units of concentration, obtained from inhibition or displacement. Read a high Ki as weaker binding.

Test [1] deals with T1, PKCθC1B Y239A (Mus musculus, UniProt Q02111, Y239A).
T1 sequence (Q02111 232-281 Y239A): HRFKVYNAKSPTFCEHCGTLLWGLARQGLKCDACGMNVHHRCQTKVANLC
The experiment in a line: [3H]PDBu binding assay. Particulars: for Ki/Kd / Ki: PKCθ C1B Y239A; for Ki/Kd: Ki of the diacylglycerol over Kd of PDBu; for Ki: competition of [3H]PDBu binding, mean ± S.E.M.; for reduction in binding affinity compared with the wild-type: Y239A vs wild-type PKCθC1B (Kd for PDBu, Ki for DOG/SAG). An outline of the steps: (§1)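 GST-cleaved mouse PKCθ C1B (residues 232–281), E. coli-expressed, affinity/gel-filtration purified. PEG-precipitation [3H]PDBu binding; Kd from saturable plus linear non-specific fit. Ki: [3H]PDBu at 2–5-fold each construct's Kd, DOG or SAG 1–100000 nM, dried from chloroform with phospholipid, sonicated. PS dependence: total phospholipid 100 μg/ml, PS 0–100%, remainder PC, relative to 100% PS. Means ± S.E.M., three independent experiments.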

The target of test [2] is T2, PKCθC1B L255G (Mus musculus, UniProt Q02111, L255G).
T2 sequence (Q02111 232-281 L255G): T1 sequence (Q02111 232-281 Y239A) with A8Y, L24G
The experiment in a line: [3H]PDBu binding assay. Particulars: for reduction in binding affinity compared with the wild-type: L255G vs wild-type PKCθC1B (Kd for PDBu, Ki for DOG/SAG); for Ki/Kd / Ki: PKCθ C1B L255G; for Ki/Kd: Ki of the diacylglycerol over Kd of PDBu; for Ki: competition of [3H]PDBu binding, mean ± S.E.M. A digest of the protocol: as §1

Test [3] concerns the target T3, PKCθC1B T243A (Mus musculus, UniProt Q02111, T243A).
T3 sequence (Q02111 232-281 T243A): T1 sequence (Q02111 232-281 Y239A) with A8Y, T12A
The experiment in a line: [3H]PDBu binding assay. Particulars: for Ki/Kd / Ki: PKCθ C1B T243A; for Ki/Kd: Ki of the diacylglycerol over Kd of PDBu; for Ki: competition of [3H]PDBu binding, mean ± S.E.M.; for reduction in binding affinity compared with the wild-type: T243A vs wild-type PKCθC1B (Kd for PDBu, Ki for DOG/SAG). A digest of the protocol: as §1

The target in test [4] is T4, PKCθC1B Q258G (Mus musculus, UniProt Q02111, Q258G).
T4 sequence (Q02111 232-281 Q258G): T1 sequence (Q02111 232-281 Y239A) with A8Y, Q27G
The experiment in a line: [3H]PDBu binding assay. Particulars: for Ki/Kd / Ki: PKCθ C1B Q258G; for Ki/Kd: Ki of the diacylglycerol over Kd of PDBu; for Ki: competition of [3H]PDBu binding, mean ± S.E.M.; for reduction in binding affinity compared with the wild-type: Q258G vs wild-type PKCθC1B (Kd for PDBu, Ki for DOG/SAG). A digest of the protocol:
as §1

Test [5] deals with T5, PKCθC1B W253G (Mus musculus, UniProt Q02111, W253G).
T5 sequence (Q02111 232-281 W253G): T1 sequence (Q02111 232-281 Y239A) with A8Y, W22G
The experiment in a line: [3H]PDBu binding assay. The conditions noted are these: for Ki/Kd / Ki: PKCθ C1B W253G; for Ki/Kd: Ki of the diacylglycerol over Kd of PDBu; for Ki: competition of [3H]PDBu binding, mean ± S.E.M.; for reduction in binding affinity compared with the wild-type: W253G vs wild-type PKCθC1B (Kd for PDBu, Ki for DOG/SAG).

The target of test [6] is T6, PKCθC1B wild-type (Mus musculus, UniProt Q02111).
T6 sequence (Q02111 232-281): T1 sequence (Q02111 232-281 Y239A) with A8Y
Nature of the test: [3H]PDBu binding assay. The conditions noted are these: for Ki/Kd / Ki: PKCθ C1B WT; for Ki/Kd: Ki of the diacylglycerol over Kd of PDBu; for Ki: competition of [3H]PDBu binding, mean ± S.E.M. A digest of the protocol:
as §1

In test [7] the target is full-length PKCθ T243A (Mus musculus, UniProt Q02111, T243A). Nature of the test: Membrane translocation in HEK-293 cells. The conditions noted are these: 250 nM DOG, 2 h. The test is classed as cell-based.
Test [8] deals with full-length PKCθ Y239A (Mus musculus, UniProt Q02111, Y239A). The experiment in a line: Membrane translocation in HEK-293 cells. The test is classed as cell-based. The conditions noted are these: 250 nM DOG, 2 h.
Test [9] concerns the target full-length PKCθ Q258G (Mus musculus, UniProt Q02111, Q258G). Nature of the test: Membrane translocation in HEK-293 cells. The test is classed as cell-based. The conditions noted are these: 250 nM DOG, 2 h.
Test [10] concerns the target full-length PKCθ L255G (Mus musculus, UniProt Q02111, L255G). Nature of the test: Membrane translocation in HEK-293 cells. The test is classed as cell-based. The conditions noted are these: 250 nM DOG, 2 h.
The target of test [11] is full-length PKCθ W253G (Mus musculus, UniProt Q02111, W253G). The experiment in a line: Membrane translocation in HEK-293 cells. The test is classed as cell-based. Particulars: 250 nM DOG, 2 h.

Numbering of substitutions follows the chain as printed. Values joined by “and” are separate entries in the source; they are usually repeats but may differ in a detail not shown here. Identical values can stand only once.

Chain of full-length PKCθ W253G (Q02111 whole entry W253G): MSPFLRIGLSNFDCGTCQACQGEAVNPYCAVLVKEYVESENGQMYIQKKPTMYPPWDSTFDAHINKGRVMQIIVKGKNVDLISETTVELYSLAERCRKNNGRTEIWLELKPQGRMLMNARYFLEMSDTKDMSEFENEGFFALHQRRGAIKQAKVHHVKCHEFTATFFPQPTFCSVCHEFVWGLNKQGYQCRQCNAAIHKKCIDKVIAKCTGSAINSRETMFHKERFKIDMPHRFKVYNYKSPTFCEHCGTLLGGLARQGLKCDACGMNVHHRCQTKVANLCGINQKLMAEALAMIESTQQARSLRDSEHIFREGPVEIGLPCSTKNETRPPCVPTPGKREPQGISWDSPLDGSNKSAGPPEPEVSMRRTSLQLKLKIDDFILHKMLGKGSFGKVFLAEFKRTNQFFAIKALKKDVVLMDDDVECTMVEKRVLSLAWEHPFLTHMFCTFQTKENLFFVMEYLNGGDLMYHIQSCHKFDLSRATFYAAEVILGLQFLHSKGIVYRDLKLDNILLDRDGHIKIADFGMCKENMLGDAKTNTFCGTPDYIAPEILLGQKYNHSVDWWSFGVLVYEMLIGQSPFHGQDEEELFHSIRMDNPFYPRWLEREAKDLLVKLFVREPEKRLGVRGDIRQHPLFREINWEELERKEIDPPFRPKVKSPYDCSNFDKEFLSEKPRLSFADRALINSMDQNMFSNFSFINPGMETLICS
Chain of full-length PKCθ L255G (Q02111 whole entry L255G): as the sequence (Q02111 whole entry W253G) above, with G253W, L255G counted along it
Chain of full-length PKCθ Y239A (Q02111 whole entry Y239A): as the sequence (Q02111 whole entry W253G) above, with Y239A, G253W counted along it
Chain of full-length PKCθ T243A (Q02111 whole entry T243A): as the sequence (Q02111 whole entry W253G) above, with T243A, G253W counted along it
Chain of full-length PKCθ Q258G (Q02111 whole entry Q258G): as the sequence (Q02111 whole entry W253G) above, with G253W, Q258G counted along it

In the case of `CCCCC/C=C\C/C=C\C/C=C\C/C=C\CCCC(=O)OC(CO)COC(=O)CCCCCCCCCCCCCCCCC` (centres unmarked) [SAG, sn-1-stearoyl 2-arachidonyl glycerol], the Ki/Kd in test [1] is reported as 11; in test [2], 16; in test [3], 9; in [4] it was 3; in [5], 92; in test [6], 22. Further, the Ki was 35.1 ± 5.1 nM in test [1]; 71 ± 10 nM in test [2]; 5.5 ± 1.5 nM in test [3]; 2260 ± 330 nM in test [4]; 271 ± 22 nM in test [5]; 8.7 ± 2 nM in test [6]. The “reduction in binding affinity compared with the wild-type” value was 4.13 fold in test [1]; 8.16 fold in [2]; 0.63 fold in test [3]; 260 fold in test [4]; 31.1 fold and 31 fold in [5]. Moreover, the “stronger binding affinity for SAG than for DOG” value in [6] (C1B domain of PKCθ) is given as 2 fold.

With `CCCCCCCC(=O)OC[C@H](CO)OC(=O)CCCCCCC` [DOG, sn-1,2-dioctanoylglycerol], the “reduction in membrane translocation compared with the wild-type” value in test [7] is recorded as 8.98%; in test [8] it was 12.0%; in test [9], 15.9%; in test [10], 15.4%; in [11], 5.9%. Moreover, the Ki/Kd was 26 in test [1]; 17 in [2]; 34 in [3]; 3 in test [4]; 159 in test [5]; 41 in test [6]. The inhibition constant Ki was determined as 86 ± 15 nM in test [1]; 76 ± 24 nM in test [2]; 21.5 ± 1.8 nM in [3]; 1840 ± 320 nM in test [4]; 470 ± 69 nM in test [5]; 16.1 ± 0.7 nM in test [6]. The “reduction in binding affinity compared with the wild-type” value was 5.34 fold in test [1]; 4.72 fold in test [2]; 1.34 fold in [3]; 114 fold in test [4]; 29.2 fold and 29 fold in [5]. In addition, in test [5] (W253G vs wild-type), the “greater loss of affinity for DOG than for PDBu caused by W253G” value was 4 fold.

The values are drawn from paper PMC6988732 (The Biochemical journal, 2013).
